Source: ChEMBL document CHEMBL1147862, “Studies on synthesis and pharmacological activities of 3,6-disubstituted-1,2,4-triazolo[3,4-b]-1,3,4-thiadiazoles and their dihydro analogues” (2007)

How the values were obtained:
Assay type in all cases: functional
Escherichia coli [1] = assay: Antibacterial activity against Escherichia coli at 30 ug/ml by agar plate diffusion technique; settings: read-out: IZ
Aspergillus niger [2] = assay: Antifungal activity against Aspergillus niger at 20 ug/ml by paper disc method; settings: read-out: IZ
Pseudomonas aeruginosa [3] = assay: Antibacterial activity against Pseudomonas aeruginosa at 20 ug/ml by agar plate diffusion technique; settings: read-out: IZ
Pseudomonas aeruginosa [4] = assay: Antibacterial activity against Pseudomonas aeruginosa at 10 ug/ml by agar plate diffusion technique; settings: read-out: IZ
Staphylococcus aureus [5] = assay: Antibacterial activity against Staphylococcus aureus at 30 ug/ml by agar plate diffusion technique; settings: read-out: IZ
Mus musculus [6] = assay: Analgesic activity in Swiss mouse assessed as increase in reaction time at 20 mg/kg, po after 30 mins by Eddy's hot plate technique
Procedure, shortened: (§1)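 Swiss mice of either sex, 25–35 g, placed one at a time on a hot plate held at 55 °C. End point is paw licking or jumping, whichever comes first, with a 15 s cut-off to avoid paw injury. Reaction time is recorded and reported as percent increase in reaction time.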

Candida albicans [7] = assay: Antifungal activity against Candida albicans at 20 ug/ml by paper disc method; settings: read-out: IZ
Escherichia coli [8] = assay: Antibacterial activity against Escherichia coli at 10 ug/ml by agar plate diffusion technique; settings: read-out: IZ
Candida albicans [9] = assay: Antifungal activity against Candida albicans at 10 ug/ml by paper disc method; settings: read-out: IZ
Rattus norvegicus [10] = assay: Antiinflammatory activity in Wistar Albino rat assessed as inhibition of carrageenan-induced paw oedema at 20 mg/kg after 1 hr relative to control
Procedure, shortened: (§2)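 Wistar albino rats, 150–200 g, six per group, dosed orally with a 20 mg/kg suspension; control gets 0.1 ml 1% gum acacia. After 30 min, 0.1 ml 1% carrageenan in saline is injected subplantar into the right hind paw. Paw volume is read by plethysmograph at 0–4 h. Inhibition = 100(1 − Vtest/Vcontrol) on mean volume increase.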

Aspergillus niger [11] = assay: Antifungal activity against Aspergillus niger at 30 ug/ml by paper disc method; settings: read-out: IZ
Mus musculus [12] = assay: Analgesic activity in Swiss mouse assessed as increase in reaction time at 20 mg/kg, po after 60 mins by Eddy's hot plate technique; procedure, shortened: as §1
Bacillus subtilis [13] = assay: Antibacterial activity against Bacillus subtilis at 10 ug/ml by agar plate diffusion technique; settings: read-out: IZ
Pseudomonas aeruginosa [14] = assay: Antibacterial activity against Pseudomonas aeruginosa at 30 ug/ml by agar plate diffusion technique; settings: read-out: IZ
Staphylococcus aureus [15] = assay: Antibacterial activity against Staphylococcus aureus at 10 ug/ml by agar plate diffusion technique; settings: read-out: IZ
Rattus norvegicus [16] = assay: Antiinflammatory activity in Wistar Albino rat assessed as inhibition of carrageenan-induced paw oedema at 20 mg/kg after 2 hrs relative to control; procedure, shortened: as §2
Candida albicans [17] = assay: Antifungal activity against Candida albicans at 30 ug/ml by paper disc method; settings: read-out: IZ
Rattus norvegicus [18] = assay: Antiinflammatory activity in Wistar Albino rat assessed as inhibition of carrageenan-induced paw oedema at 20 mg/kg after 4 hrs relative to control; procedure, shortened: as §2
Bacillus subtilis [19] = assay: Antibacterial activity against Bacillus subtilis at 30 ug/ml by agar plate diffusion technique; settings: read-out: IZ
Mus musculus [20] = assay: Analgesic activity in Swiss mouse assessed as increase in reaction time at 20 mg/kg, po after 90 mins by Eddy's hot plate technique; procedure, shortened: as §1
Staphylococcus aureus [21] = assay: Antibacterial activity against Staphylococcus aureus at 20 ug/ml by agar plate diffusion technique; settings: read-out: IZ
Bacillus subtilis [22] = assay: Antibacterial activity against Bacillus subtilis at 20 ug/ml by agar plate diffusion technique; settings: read-out: IZ
Rattus norvegicus [23] = assay: Antiinflammatory activity in Wistar Albino rat assessed as inhibition of carrageenan-induced paw oedema at 20 mg/kg after 3 hrs relative to control; procedure, shortened: as §2
Escherichia coli [24] = assay: Antibacterial activity against Escherichia coli at 20 ug/ml by agar plate diffusion technique; settings: read-out: IZ
Aspergillus niger [25] = assay: Antifungal activity against Aspergillus niger at 10 ug/ml by paper disc method; settings: read-out: IZ

COc1ccc(Cc2nnc3sc(-c4cc(-c5ccccc5)nc5ccccc45)nn23)cc1OC
zone of inhibition at 30 µg/mL (Escherichia coli [1]): 16.9 mm | zone of inhibition at 20 µg/mL (Aspergillus niger [2]): 11.5 mm | zone of inhibition at 20 µg/mL (Pseudomonas aeruginosa [3]): 10.8 mm | zone of inhibition at 10 µg/mL (Pseudomonas aeruginosa [4]): 5.92 mm | zone of inhibition at 30 µg/mL (Staphylococcus aureus [5]): 16.7 mm | Activity (Mus musculus [6]): 5.36% | zone of inhibition at 20 µg/mL (Candida albicans [7]): 11.4 mm | zone of inhibition at 10 µg/mL (Escherichia coli [8]): 6.08 mm | zone of inhibition at 10 µg/mL (Candida albicans [9]): 5.82 mm | inhibition in vivo at 20 mg/kg (Rattus norvegicus [10]): 12.3% | zone of inhibition at 30 µg/mL (Aspergillus niger [11]): 16.7 mm | Activity (Mus musculus [12]): 17.26% | zone of inhibition at 10 µg/mL (Bacillus subtilis [13]): 5.76 mm | zone of inhibition at 30 µg/mL (Pseudomonas aeruginosa [14]): 16 mm | zone of inhibition at 10 µg/mL (Staphylococcus aureus [15]): 5.12 mm | inhibition in vivo at 20 mg/kg (Rattus norvegicus [16]): 18.7% | zone of inhibition at 30 µg/mL (Candida albicans [17]): 17.9 mm | inhibition in vivo at 20 mg/kg (Rattus norvegicus [18]): 22.2% | zone of inhibition at 30 µg/mL (Bacillus subtilis [19]): 15.9 mm | Activity (Mus musculus [20]): 25.11% | zone of inhibition at 20 µg/mL (Staphylococcus aureus [21]): 10.3 mm | zone of inhibition at 20 µg/mL (Bacillus subtilis [22]): 10.2 mm | inhibition in vivo at 20 mg/kg (Rattus norvegicus [23]): 20.2% | zone of inhibition at 20 µg/mL (Escherichia coli [24]): 11.3 mm | zone of inhibition at 10 µg/mL (Aspergillus niger [25]): 6.14 mm
